Substitutions are numbered along the chain they refer to. “And” between values parts separate entries of the source, which are not always exact repeats. Identical values can stand only once. Like-named read-outs stand apart in the source and are kept apart here.
How the values were obtained:
EAAC1 [1] = biological target: T1, EAAC1 (Rattus norvegicus, UniProt P51907); experiment: Whole-cell current recording of EAAC1WT expressed in HEK 293T cells; assay type: cell-based; details: for effect on anion current when applied alone: 100 μM applied alone, intracellular SCN−
T1 sequence (P51907 1-523): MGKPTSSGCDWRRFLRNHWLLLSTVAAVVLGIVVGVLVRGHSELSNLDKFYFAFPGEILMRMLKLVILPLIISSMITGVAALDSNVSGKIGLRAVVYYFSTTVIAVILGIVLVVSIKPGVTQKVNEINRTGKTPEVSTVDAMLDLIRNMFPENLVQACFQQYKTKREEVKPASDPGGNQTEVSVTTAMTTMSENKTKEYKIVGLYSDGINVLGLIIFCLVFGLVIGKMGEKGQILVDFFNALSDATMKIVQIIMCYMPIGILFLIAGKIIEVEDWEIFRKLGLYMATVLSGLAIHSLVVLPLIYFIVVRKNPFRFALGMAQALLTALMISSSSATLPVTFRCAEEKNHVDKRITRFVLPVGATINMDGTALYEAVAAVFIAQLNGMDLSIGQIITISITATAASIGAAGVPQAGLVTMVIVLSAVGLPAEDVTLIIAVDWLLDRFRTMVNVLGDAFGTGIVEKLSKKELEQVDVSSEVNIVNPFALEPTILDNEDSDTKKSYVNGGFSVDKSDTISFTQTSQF
Outline: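 HEK 293T cells transfected with EAAC1 plasmid plus RFP DNA (JetPRIME) and used at least 24 h later; whole-cell patch clamp held at 0 mV. Ki came from test-compound dose-response curves of glutamate-induced anion current at 20, 50 and 100 μM L-glutamate (forward mode: 140 mM NaCl outside, 140 mM KSCN pipette). Reverse mode used KSCN outside with NaCl + 10 mM L-Glu in the pipette. Homoexchange used NaCl + 1 mM L-glutamate outside with NaSCN + 10 mM L-glutamate in the pipette.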

glutamate transport = details: cited from earlier work
[2] = physiological conditions; cited from earlier work
EAAC1R446Q = biological target: T2, EAAC1R446Q (Rattus norvegicus, UniProt P51907, R446Q); experiment: Whole-cell current recording of EAAC1 with the R446Q mutation, exchange mode; assay type: cell-based; details: application of 1 mM L-glutamate or 0.2 mM TBOA; NaSCN pipette; 0 mV
T2 sequence (P51907 1-523 R446Q): T1 sequence (P51907 1-523) with R446Q

[3] = pKa of the 3-hydroxyl-Δ2-isoxazoline group; assay type: physicochemical; details: pH 7.3, based on its pKa
EAAC1 [4] = biological target: T1, EAAC1; experiment: Pre-incubation / rapid solution exchange experiment; assay type: cell-based
Outline: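 Transfected HEK 293T cells, whole-cell at 0 mV; bath 140 mM NaMES, pipette 140 mM KSCN. Test compound (3, 20 or 100 μM) applied 2 s by solution exchange, then rapid washout with simultaneous switch to 1 mM L-glutamate (~10 ms exchange resolution, ~100 mbar). Responses normalised to a 100 μM glutamate control, n = 3; observed rate constants taken as 1/τ.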

EAAC1 [5] = biological target: T1, EAAC1; experiment: Laser-pulse photolysis of MNI-caged glutamate, pre-steady-state kinetics; assay type: cell-based
Outline: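 HEK 293T cells co-transfected with EAAC1 and RFP plasmids, used ≥24 h later; whole-cell clamp at 0 mV. 1 mM MNI-caged L-glutamate pre-applied 4 s, then ~5 ns 355 nm pulse releasing ~60–100 μM glutamate; 160 ms at 50 kHz, ±10 μM test compound. Bath 140 mM NaMES; pipette 140 mM KMES (transport) or KSCN (anion). Exponential fits→decay rate constants.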

[6] = cited from earlier work
[7] = tested on: glutamate transporters in synaptosomes prepared from rat brains; details: (+)-HIP-B eutomer versus (−)-HIP-B; cited from earlier work

Structure (SMILES) | effect on anion current when applied alone (EAAC1 [1]; 0 mV) | apparent affinity for inhibition of glutamate transport (glutamate transport) | neurotoxicity [2] | current induced in EAAC1R446Q (EAAC1R446Q) | fraction in neutral form [3] | transport current when applied alone (EAAC1 [1]; 100 μM, NaMES extracellular, KMES pipette, 0 mV) | alleviation of TBOA (1 μM) inhibition of leak anion current (EAAC1 [1]; any concentration tested, up to 70 μM, in the presence of 1 μM TBOA) | Ki (EAAC1 [1]; read-out: Ki value (range used for estimate), approximate value in discussion) | Ki (EAAC1 [1]; read-out: inhibition constant Ki, glutamate-induced anion current, forward transport mode, 20 μM glutamate, n = 3, 0 mV, KSCN pipette) | Ki (EAAC1 [1]; read-out: inhibition constant Ki, glutamate-induced anion current, forward transport mode, 100 μM glutamate, n = 3, 0 mV, KSCN pipette) | Ki (EAAC1 [1]; read-out: inhibition constant in the reverse transport mode, 20 μM glutamate, n = 3, reverse transport mode) | bimolecular rate constant for binding (EAAC1 [4]; estimated from Ki in the 20 μM range and dissociation on the 50 ms time scale) | time scale of binding at the relevant concentration range (EAAC1 [4]; estimated from bimolecular rate constant) | time for full reversal of inhibition (EAAC1 [4]; washout) | time scale of dissociation from binding site (EAAC1 [4]; washout experiment) | effect on peak of transient anion current (EAAC1 [5]; anion conducting mode) | effect on decay time constants τfast and τslow of transient transport current (EAAC1 [5]; forward transport mode) | pKa of the 3-hydroxyl-Δ2-isoxazoline group [6] | eudismic ratio, inhibition of [3H]D-aspartate uptake [7] | time constant for activation of anion current by glutamate (EAAC1 [4]; 1 mM glutamate, no inhibitor, limited by solution exchange)
N[C@H](C(=O)O)[C@H](OCc1ccccc1)C(=O)O (racemic) [TBOA, DL-threo-β-benzyloxyaspartic acid] | generated outward current | sub-μM range | neurotoxic | < 5 pA | – | – | – | – | – | – | – | – | – | – | – | – | – | – | – | –
O=C(O)[C@H]1NC[C@@H]2C(O)=NO[C@@H]21 [(+)-HIP-B, (+)-(3aS,6S,6aS)-3-Hydroxy-4,5,6,6a-tetrahydro-3aH-pyrrolo[3,4-d]isoxazole-6-carboxylic acid] | did not induce or inhibit anion current | – | – | – | less than 1% | did not elicit transport current | unable to alleviate the TBOA effect | ~20 µM | 8.7 ± 1.5 µM | 9.2 ± 1.2 µM | 23.2 ± 2.5 µM | ~10^6 M^−1s^−1 | 20 to 50 ms | ≤ 500 ms | 50 to 60 ms and ~50 ms | inhibited strongly | virtually unaffected | 5.1 | 10 | –
N[C@@H](CCC(=O)O)C(=O)O [glutamate, L-glutamate, reference compound] | – | – | – | < 5 pA | – | – | – | – | – | – | – | – | – | – | – | – | – | – | – | 7 ± 2 ms

Source: article PMC3493172 (Biochemistry, 2012)
